Data: ChEMBL document CHEMBL1681705, “Optimisation of ITK inhibitors through successive iterative design cycles” (Bioorg Med Chem Lett, 2011)

Assays:
[1] = target: Myosin light chain kinase, smooth muscle (Homo sapiens) (UniProt Q15746); test: Inhibition of MLCK at 1 uM; values are per cent of control
[2] = target: Mitogen-activated protein kinase 8 (Homo sapiens) (UniProt P45983); test: Inhibition of JNK1a1 at 1 uM
Procedure, shortened: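 Single-point profiling in a panel of 108 kinases. Each selected inhibitor was tested at two concentrations, 0.1 and 1.0 micromolar. Values are reported as inhibition at each concentration.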

[3] = target: Serine/threonine-protein kinase MARK1 (Homo sapiens) (UniProt Q9P0L2); test: Inhibition of MARK1 at 0.1 uM; values are per cent of control
Chain of Serine/threonine-protein kinase MARK1 (Homo sapiens) (Q9P0L2 whole entry, looked up): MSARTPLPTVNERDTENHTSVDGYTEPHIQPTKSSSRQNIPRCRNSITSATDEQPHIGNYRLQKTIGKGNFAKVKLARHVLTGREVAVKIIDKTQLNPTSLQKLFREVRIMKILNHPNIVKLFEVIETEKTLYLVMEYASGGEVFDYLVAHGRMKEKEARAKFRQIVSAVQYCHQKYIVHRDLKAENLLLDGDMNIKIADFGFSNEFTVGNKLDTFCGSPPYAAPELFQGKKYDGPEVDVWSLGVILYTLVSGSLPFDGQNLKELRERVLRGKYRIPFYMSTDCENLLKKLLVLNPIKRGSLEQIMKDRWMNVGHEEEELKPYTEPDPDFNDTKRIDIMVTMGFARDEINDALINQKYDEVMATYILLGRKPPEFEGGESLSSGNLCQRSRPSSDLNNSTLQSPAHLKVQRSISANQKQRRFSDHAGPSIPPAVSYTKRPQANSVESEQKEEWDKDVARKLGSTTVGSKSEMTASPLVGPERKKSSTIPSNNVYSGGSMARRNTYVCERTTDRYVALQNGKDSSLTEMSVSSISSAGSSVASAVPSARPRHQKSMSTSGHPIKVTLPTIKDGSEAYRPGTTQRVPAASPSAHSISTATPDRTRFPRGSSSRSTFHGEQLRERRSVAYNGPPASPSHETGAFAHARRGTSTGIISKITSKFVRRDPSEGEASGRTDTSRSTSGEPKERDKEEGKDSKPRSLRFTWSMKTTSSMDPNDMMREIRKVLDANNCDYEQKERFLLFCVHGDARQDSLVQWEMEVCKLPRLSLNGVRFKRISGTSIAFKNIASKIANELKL

[4] = target: T1, Mitogen-activated protein kinase 12 (Homo sapiens) (UniProt P53778); test: Inhibition of SAPK3 at 0.1 uM; values are per cent of control
T1 sequence (whole entry): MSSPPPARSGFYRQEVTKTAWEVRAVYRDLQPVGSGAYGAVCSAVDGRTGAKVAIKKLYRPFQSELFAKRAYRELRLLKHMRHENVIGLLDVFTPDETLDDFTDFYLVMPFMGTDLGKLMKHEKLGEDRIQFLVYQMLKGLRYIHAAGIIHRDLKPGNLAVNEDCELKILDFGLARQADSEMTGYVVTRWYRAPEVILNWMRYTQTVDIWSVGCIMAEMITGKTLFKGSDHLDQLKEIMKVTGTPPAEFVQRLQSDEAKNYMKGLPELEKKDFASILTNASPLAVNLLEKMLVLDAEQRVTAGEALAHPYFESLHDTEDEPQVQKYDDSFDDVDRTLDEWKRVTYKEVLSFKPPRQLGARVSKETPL

[5] = target: Tyrosine-protein kinase Fyn (Homo sapiens) (UniProt P06241); test: Inhibition of Fyn at 0.1 uM; values are per cent of control
[6] = target: Serine/threonine-protein kinase 33 (Homo sapiens) (UniProt Q9BYT3); test: Inhibition of STK33 at 1 uM; values are per cent of control
Chain of Serine/threonine-protein kinase 33 (Homo sapiens) (Q9BYT3 whole entry, looked up): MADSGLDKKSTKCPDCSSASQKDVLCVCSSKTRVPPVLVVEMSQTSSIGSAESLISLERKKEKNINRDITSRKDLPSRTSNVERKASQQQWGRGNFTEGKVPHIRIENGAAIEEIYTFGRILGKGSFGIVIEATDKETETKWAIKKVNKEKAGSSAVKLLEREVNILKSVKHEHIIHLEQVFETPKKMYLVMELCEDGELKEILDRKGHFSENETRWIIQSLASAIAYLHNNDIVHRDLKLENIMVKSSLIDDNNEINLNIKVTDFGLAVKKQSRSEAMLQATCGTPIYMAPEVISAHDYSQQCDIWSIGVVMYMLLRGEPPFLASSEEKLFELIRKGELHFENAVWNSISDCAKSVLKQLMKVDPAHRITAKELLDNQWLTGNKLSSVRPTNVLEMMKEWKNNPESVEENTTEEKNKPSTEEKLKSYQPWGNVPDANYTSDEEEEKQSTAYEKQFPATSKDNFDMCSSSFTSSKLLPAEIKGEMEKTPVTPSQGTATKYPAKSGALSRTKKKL

[7] = target: RAC-beta serine/threonine-protein kinase (Homo sapiens) (UniProt P31751); test: Inhibition of PKBbeta at 1 uM; values are per cent of control
cells = settings: Homo sapiens, T-cell
[8] = target: Serine/threonine-protein kinase MARK1 (Homo sapiens) (UniProt Q9P0L2); test: Inhibition of MARK1 at 1 uM; values are per cent of control
[9] = target: Calcium/calmodulin-dependent protein kinase type 1 (Homo sapiens) (UniProt Q14012); test: Inhibition of CaMK1 at 0.1 uM; values are per cent of control
[10] = target: 3-phosphoinositide-dependent protein kinase 1 (Homo sapiens) (UniProt O15530); test: Inhibition of PDK1 at 1 uM; values are per cent of control
[11] = target: Myosin light chain kinase, smooth muscle (Homo sapiens) (UniProt Q15746); test: Inhibition of MLCK at 0.1 uM; values are per cent of control
[12] = target: Ribosomal protein S6 kinase beta-1 (Homo sapiens) (UniProt P23443); test: Inhibition of p70S6K at 0.1 uM; values are per cent of control
[13] = target: Tyrosine-protein kinase JAK2 (Homo sapiens) (UniProt O60674); test: Inhibition of JAK2 at 1 uM; values are per cent of control
[14] = target: Fibroblast growth factor receptor 1 (Homo sapiens) (UniProt P11362); test: Inhibition of FGFR1 at 1 uM; values are per cent of control
[15] = target: Glycogen synthase kinase-3 beta (Homo sapiens) (UniProt P49841); test: Inhibition of GSK3-beta at 0.1 uM; values are per cent of control
Chain of Glycogen synthase kinase-3 beta (Homo sapiens) (P49841 whole entry, looked up): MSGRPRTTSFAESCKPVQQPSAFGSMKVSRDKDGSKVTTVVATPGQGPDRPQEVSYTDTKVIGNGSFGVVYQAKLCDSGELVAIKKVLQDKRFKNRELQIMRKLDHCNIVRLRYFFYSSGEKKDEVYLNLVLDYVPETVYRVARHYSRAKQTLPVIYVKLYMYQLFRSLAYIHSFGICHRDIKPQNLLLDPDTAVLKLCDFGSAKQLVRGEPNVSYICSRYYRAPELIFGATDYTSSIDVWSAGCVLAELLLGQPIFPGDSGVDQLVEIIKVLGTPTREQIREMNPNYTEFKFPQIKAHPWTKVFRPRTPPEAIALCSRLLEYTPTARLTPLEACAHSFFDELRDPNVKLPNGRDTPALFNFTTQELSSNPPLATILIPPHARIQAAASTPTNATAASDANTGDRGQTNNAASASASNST

[16] = Inhibition of PKA at 1 uM; values are per cent of control
[17] = target: Tyrosine-protein kinase Lck (Homo sapiens) (UniProt P06239); test: Inhibition of Lck at 0.1 uM; values are per cent of control
[18] = target: CDK6/cyclin D3 (Homo sapiens) (UniProt P30281+Q00534); test: Inhibition of CDK6/cyclin D3 at 1 uM; values are per cent of control
[19] = target: Serine/threonine-protein kinase PLK2 (Homo sapiens) (UniProt Q9NYY3); test: Inhibition of Snk at 0.1 uM; values are per cent of control
Chain of Serine/threonine-protein kinase PLK2 (Homo sapiens) (Q9NYY3 whole entry, looked up): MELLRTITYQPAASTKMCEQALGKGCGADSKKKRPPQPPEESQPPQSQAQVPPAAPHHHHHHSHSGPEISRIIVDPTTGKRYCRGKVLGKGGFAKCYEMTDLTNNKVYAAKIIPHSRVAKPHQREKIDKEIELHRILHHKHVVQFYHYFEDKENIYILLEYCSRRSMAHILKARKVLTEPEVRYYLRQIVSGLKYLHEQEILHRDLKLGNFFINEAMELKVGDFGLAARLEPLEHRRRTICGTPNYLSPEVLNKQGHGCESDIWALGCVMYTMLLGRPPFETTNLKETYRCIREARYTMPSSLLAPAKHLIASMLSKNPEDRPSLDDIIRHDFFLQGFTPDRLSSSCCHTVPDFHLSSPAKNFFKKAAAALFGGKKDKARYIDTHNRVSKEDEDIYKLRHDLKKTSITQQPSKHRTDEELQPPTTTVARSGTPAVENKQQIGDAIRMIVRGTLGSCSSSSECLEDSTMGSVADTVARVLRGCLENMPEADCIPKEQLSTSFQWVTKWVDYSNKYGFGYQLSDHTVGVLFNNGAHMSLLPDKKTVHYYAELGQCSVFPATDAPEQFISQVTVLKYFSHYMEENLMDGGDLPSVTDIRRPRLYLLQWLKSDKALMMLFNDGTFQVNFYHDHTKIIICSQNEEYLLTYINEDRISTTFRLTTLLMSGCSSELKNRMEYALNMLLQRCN

[20] = target: Hepatocyte growth factor receptor (Homo sapiens) (UniProt P08581); test: Inhibition of Met at 0.1 uM; values are per cent of control
[21] = target: Fibroblast growth factor receptor 4 (Homo sapiens) (UniProt P22455); test: Inhibition of FGFR4 at 0.1 uM; values are per cent of control
[22] = target: Mitogen-activated protein kinase 1 (Homo sapiens) (UniProt P28482); test: Inhibition of MAPK1 at 0.1 uM; values are per cent of control
[23] = target: Serine/threonine-protein kinase SIK1 (Homo sapiens) (UniProt P57059); test: Inhibition of SIK at 1 uM
[24] = target: Receptor-type tyrosine-protein kinase FLT3 (Homo sapiens) (UniProt P36888); test: Inhibition of Flt3 at 0.1 uM; values are per cent of control
[25] = target: Proto-oncogene tyrosine-protein kinase receptor Ret (Homo sapiens) (UniProt P07949); test: Inhibition of Ret at 0.1 uM; values are per cent of control
[26] = target: Mitogen-activated protein kinase 11 (Homo sapiens) (UniProt Q15759); test: Inhibition of SAPK2b at 1 uM

Chain of Myosin light chain kinase, smooth muscle (Homo sapiens) (Q15746 whole entry): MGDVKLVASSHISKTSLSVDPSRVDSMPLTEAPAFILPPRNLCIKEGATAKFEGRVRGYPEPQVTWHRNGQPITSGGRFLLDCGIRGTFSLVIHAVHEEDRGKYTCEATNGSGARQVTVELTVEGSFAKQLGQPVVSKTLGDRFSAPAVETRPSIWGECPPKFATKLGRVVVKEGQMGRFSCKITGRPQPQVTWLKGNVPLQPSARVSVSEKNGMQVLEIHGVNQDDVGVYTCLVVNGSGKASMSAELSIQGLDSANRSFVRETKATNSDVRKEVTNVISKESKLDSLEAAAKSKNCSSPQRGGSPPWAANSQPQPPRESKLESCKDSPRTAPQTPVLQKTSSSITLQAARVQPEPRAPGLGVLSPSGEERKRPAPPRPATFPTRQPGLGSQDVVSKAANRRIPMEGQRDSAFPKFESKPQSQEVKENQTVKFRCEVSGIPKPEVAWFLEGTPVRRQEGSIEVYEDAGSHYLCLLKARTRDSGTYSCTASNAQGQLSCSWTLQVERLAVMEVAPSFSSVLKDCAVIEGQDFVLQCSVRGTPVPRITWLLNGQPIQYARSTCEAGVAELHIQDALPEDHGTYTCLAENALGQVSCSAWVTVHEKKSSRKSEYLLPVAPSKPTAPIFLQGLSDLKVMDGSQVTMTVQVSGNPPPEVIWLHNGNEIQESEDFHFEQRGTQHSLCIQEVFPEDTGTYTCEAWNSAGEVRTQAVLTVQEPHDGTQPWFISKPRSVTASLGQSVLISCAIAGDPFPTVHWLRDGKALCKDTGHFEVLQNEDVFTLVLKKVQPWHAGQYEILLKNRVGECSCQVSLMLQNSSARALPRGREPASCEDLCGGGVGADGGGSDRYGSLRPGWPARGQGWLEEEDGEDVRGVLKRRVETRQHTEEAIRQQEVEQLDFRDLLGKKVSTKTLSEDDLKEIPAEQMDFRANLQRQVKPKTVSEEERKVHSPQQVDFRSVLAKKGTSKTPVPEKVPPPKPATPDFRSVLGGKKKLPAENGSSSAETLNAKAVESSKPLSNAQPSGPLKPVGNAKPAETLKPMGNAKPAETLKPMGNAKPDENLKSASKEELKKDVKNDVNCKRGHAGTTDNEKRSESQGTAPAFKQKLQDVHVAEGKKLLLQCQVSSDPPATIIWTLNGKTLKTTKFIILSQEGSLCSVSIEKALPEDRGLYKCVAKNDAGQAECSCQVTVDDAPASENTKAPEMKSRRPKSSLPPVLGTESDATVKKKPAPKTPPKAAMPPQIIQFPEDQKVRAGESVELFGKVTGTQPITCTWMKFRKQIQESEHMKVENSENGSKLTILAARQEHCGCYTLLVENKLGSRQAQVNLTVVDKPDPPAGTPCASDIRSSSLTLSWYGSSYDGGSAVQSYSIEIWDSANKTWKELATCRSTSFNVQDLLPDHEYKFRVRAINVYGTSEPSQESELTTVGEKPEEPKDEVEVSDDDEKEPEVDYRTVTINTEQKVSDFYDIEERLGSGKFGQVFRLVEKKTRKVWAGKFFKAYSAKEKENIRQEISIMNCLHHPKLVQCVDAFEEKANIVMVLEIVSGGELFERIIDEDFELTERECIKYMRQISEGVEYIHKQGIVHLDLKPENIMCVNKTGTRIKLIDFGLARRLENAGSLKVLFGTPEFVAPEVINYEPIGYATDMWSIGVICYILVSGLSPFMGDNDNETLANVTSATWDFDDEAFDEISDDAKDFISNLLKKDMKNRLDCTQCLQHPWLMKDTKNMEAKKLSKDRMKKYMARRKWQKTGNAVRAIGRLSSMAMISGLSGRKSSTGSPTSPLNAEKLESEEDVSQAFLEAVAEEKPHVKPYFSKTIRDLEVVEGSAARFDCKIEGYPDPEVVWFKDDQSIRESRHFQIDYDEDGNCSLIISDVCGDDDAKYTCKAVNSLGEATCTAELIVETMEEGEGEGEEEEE
Chain of Mitogen-activated protein kinase 8 (Homo sapiens) (P45983 whole entry): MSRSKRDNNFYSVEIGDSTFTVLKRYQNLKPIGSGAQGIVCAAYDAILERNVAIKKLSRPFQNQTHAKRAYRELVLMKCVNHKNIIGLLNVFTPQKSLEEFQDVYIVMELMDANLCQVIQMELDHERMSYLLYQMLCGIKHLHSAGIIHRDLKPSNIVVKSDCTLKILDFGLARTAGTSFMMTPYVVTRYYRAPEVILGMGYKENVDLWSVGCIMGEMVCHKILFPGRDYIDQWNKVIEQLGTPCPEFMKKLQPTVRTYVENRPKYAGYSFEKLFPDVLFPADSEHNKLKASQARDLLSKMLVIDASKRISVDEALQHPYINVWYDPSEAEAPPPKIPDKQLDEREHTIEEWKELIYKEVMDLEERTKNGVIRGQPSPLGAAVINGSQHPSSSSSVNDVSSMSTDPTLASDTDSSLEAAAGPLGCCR

Molecule Cc1ccc2cc(-c3n[nH]c4ccc(NC5CCNC5)cc34)[nH]c2c1 (centres undefined) has a residual activity [1] of 44%, an inhibition [2] of 73% and a residual activity [3] of 5%. It also gave a residual activity [4] of 92%, a residual activity [5] of 1% and a residual activity [6] of 6%. For the same molecule, the residual activity [7] was 88%, the IC50 (cells) was 20 nM and the residual activity [8] was 0%. For the same molecule, the residual activity [9] was 36%, the residual activity [10] was 10% and the residual activity [11] was 86%. The residual activity [12] was 33%, the residual activity [13] was 0% and the residual activity [14] was 0%. The residual activity [15] was 97%, the residual activity [16] was 6% and the residual activity [17] was 27%. For the same molecule, the residual activity [18] was 33%, the residual activity [19] was 90% and the residual activity [20] was 44%. For the same molecule, the residual activity [21] was 63%, the residual activity [22] was 85% and the inhibition [23] was 9%. For the same molecule, the residual activity [24] was 24%, the residual activity [25] was 8% and the inhibition [26] was 91%.
Work on Cc1ccc2cc(-c3n[nH]c4ccc(NC5CCN(Cc6ccccc6)CC5)cc34)[nH]c2c1 yielded a residual activity [1] of 63%, an inhibition [2] of 76% and a residual activity [3] of 53%. The residual activity [4] was 104%, the residual activity [5] was 30% and the residual activity [6] was 4%. For the same molecule, the residual activity [7] was 85%, the IC50 (cells) was 500 nM and the residual activity [8] was 21%. It also gave a residual activity [9] of 89%, a residual activity [10] of 40% and a residual activity [11] of 89%. The residual activity [12] was 59%, the residual activity [13] was 2% and the residual activity [14] was -2%. It also gave a residual activity [15] of 97%, a residual activity [16] of 5% and a residual activity [17] of 61%. The residual activity [18] was 46%, the residual activity [19] was 78% and the residual activity [20] was 78%. It also gave a residual activity [21] of 65%, a residual activity [22] of 88% and an inhibition [23] of 14%. For the same molecule, the residual activity [24] was 5%, the residual activity [25] was 0% and the inhibition [26] was 86%.
